Assay outcomes from PubChem BioAssay.
Shown are actives, neighbours in structure and some others; about 1.5% of the full set was active somewhere.
C8 TRAIL sens = sensitizes caspase-8 expressing cells to TRAIL. inhibition (viability loss, TRAIL sensitization), % at 10 µM. NB7+C8 cells + TRAIL, ATPlite viability luminescence. 360,000 tested, 1% active;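 active = compounds causing at least 50% loss of cell viability in the single-dose screen, relative to plate controls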
PPC-1+TRAIL kill = PPC-1 cancer cell killing with TRAIL present; PPC-1 cells + TRAIL, ATPLite viability luminescence; cell killing (% activity), % at 4 µM or 5 µM; 220,000 tested, 0.41% active;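 active = cell killing above 50% in the first pass at 4 µM, then a duplicate retest at 5 µM averaging 50% or more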
FLuc act counter = firefly luciferase counter-screen for stimulation assays | ATPlite luciferase biochemical, luminescence, 10 min; 0 = ATP-free wells, 1 = DMSO control | P08659 | 200,000 tested, under 10 active | activation factor at 10 µM;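 active = luciferase activation factor, scaled between plate controls, of at least 2 with compound at 10 µM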
Target sequence (P08659 whole entry, looked up): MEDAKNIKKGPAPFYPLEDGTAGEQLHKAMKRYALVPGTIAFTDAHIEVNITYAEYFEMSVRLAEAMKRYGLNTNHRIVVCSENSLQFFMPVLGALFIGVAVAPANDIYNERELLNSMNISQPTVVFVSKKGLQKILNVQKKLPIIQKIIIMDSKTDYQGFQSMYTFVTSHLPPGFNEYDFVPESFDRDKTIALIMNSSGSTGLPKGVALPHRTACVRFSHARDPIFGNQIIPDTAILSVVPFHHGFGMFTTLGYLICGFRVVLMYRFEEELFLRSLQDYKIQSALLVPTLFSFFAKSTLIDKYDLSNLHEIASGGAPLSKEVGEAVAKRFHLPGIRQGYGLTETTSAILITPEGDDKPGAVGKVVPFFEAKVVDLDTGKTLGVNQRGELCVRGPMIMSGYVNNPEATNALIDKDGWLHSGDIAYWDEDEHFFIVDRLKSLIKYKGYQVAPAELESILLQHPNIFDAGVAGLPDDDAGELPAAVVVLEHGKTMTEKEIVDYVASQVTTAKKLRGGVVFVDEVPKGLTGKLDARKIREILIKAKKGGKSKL
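Material: luciferase plus luciferin reagent, cell-free. Medium: PBS buffer for ATP. Also added: ATP substrate, dispensed from a 10.24 µM working solution in PBS. Doses: test compounds dosed from 2 mM stocks in 100% DMSO. Incubation: 10 min post-reagent at room temperature. Technique: light output (luminescence). Read-out basis: luminescence gain marking luciferase activators.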
FLuc inhib CS = inhibits firefly luciferase, flagging false hits in luciferase inhibition screens; ATPLite firefly luciferase biochemical luminescence, 10 min; 200,000 tested, 1.5% active; inhibition, % at 10 µM;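 active = inhibition above about 50% when tested at 10 µM, limit read from the data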
A number is an active result; . = inactive; / = no result given.

SMILES | C8 TRAIL sens | PPC-1+TRAIL kill | FLuc act counter | FLuc inhib CS
Cc1cccc(C(=O)Nc2cccc3cccnc23)c1 | . | / | / | /
COc1cc(OC)c(OC)cc1/C=N/Nc1nc2ccccc2[nH]1 | . | . | / | /
O=c1ccc2ccccc2c2ccccc12 | . | / | / | /
COc1ccc2nc(C)cc(N/N=C/c3ccccc3)c2c1 | 53 | / | / | /
Cc1ccc(-c2cn3cccnc3n2)cc1 | . | . | . | 66
CC(=O)Oc1ccc2c(c1)C(=O)c1ccccc1CO2 | . | . | . | 65.6
Cc1cccc(N=C2NN=C(c3c(C)[nH]c4ccccc34)CS2)c1 | . | . | . | .
COC(=O)c1c(O)cc(C(C)(C)C)n(-c2ccc(F)cc2)c1=O | . | . | . | .
COc1ccccc1N/C=C/c1onc(C)c1[N+](=O)[O-] | . | . | . | 59
Cc1ccc(NC(=O)N2CCCc3ccccc32)cc1 | . | . | . | .
CCc1ccc(OCC(=O)N/N=C/c2cc([N+](=O)[O-])ccc2N2CCCCCC2)cc1 | . | . | . | .
Cc1cnc(NC(=O)C2COc3ccccc3O2)s1 (configuration not stated) | . | . | . | 52
CCCOc1ccc(-c2nc(N3CCN(CC)CC3)c3ccccc3n2)cc1 | . | / | / | /
C/C(=N\NC(=O)c1cccc(F)c1)c1cccc(NC(=O)c2ccc(F)cc2)c1 | . | . | . | .
Cc1nc2nc(-c3ccc(Cl)cc3)cn2nc1C | . | . | . | .
Cc1nc(NCC2CCCO2)nc2c1C(=O)CC(C)C2 (configuration not stated) | 52 | . | . | .
Cc1nc2cc(-c3ccccc3)nn2c(N)c1-c1ccccc1 | 66 | / | / | /
CCCOc1ccc(-c2nc(N3CCN(C)CC3)c3ccccc3n2)cc1 | 66 | / | / | /
COC(C(=O)Nc1ccccc1C(=O)N1CCOCC1)c1ccccc1 (configuration not stated) | . | / | / | /
Cc1cnc(NC(=O)CCNC(=O)c2ccccc2Cl)s1 | . | . | . | .
CCN(CC)c1ccc(/C=C(\C#N)c2ccccn2)cc1 | 81 | 62 | . | 85
O=C(NCCOc1ccccc1)C1=CC=CN2CCS(=O)(=O)N=C12 | . | / | / | /
CC(C)C(=O)N1CCN(c2ccc(NC(=O)c3ccc([N+](=O)[O-])o3)cc2)CC1 | . | . | . | .
CCc1ccc(-c2cc(-c3n[nH]c(=S)n3CC)c3ccccc3n2)cc1 | / | . | . | 63.9
COC(=O)c1ccc(-n2c(C)cc(C(=O)CCl)c2C)cc1 | . | . | . | .
SMILES | C8 TRAIL sens | PPC-1+TRAIL kill | FLuc act counter | FLuc inhib CS
COc1ccc(-c2cc(CNc3nc(NC(C)C)nc4cc(-c5ccccc5)sc34)on2)cc1 | 80 | / | / | /
COC(=O)c1c(NC(=O)c2ccc(OC(C)C)cc2)sc2c1CC(C)(C)NC2(C)C | 72 | . | . | .
O=C(/C=C/Nc1ccccc1F)c1cccs1 | 87 | 50 | . | 95
CCCCCCCCCCCCCCCC[N+](C)(C)CCN(Cc1ccc(OC)cc1)c1ncccn1 | 53 | / | / | /
O=C(Nc1ccc(N2C(=O)CCC2=O)cc1Cl)c1cccs1 | . | . | . | .
COc1ccc(S(=O)(=O)N(C)CC(=O)Nc2ccc(C(N)=O)cc2)cc1OC | . | . | . | .
Cc1ccc(Cn2ccc(=O)c(OCc3c(Cl)cccc3Cl)c2C)cc1 | . | . | . | .
O=C(Nc1nc2ccccc2[nH]1)C1CC1 | . | . | . | .
COCCN(C(=O)COC(=O)C(C)(C)Oc1ccc(Cl)cc1)c1c(N)n(Cc2ccccc2)c(=O)[nH]c1=O | . | / | / | /
Cc1c(C(=O)Nc2nc3ccccc3[nH]2)oc2ccccc12 | . | . | . | 53
O=C(O)c1cccc(-c2noc(-c3cccc(Cl)c3)n2)c1 | 62 | / | / | /
Cc1nn(C)c(C)c1/C=C/C(=O)c1cccs1 | . | / | / | /
CN(C)N1C(=O)CC(NNC(=O)c2ccncc2)C1=O (configuration not stated) | . | . | . | .
COc1ccc(CC(=O)OCC(=O)Nc2ncc(Cl)c(C)c2Cl)cc1 | . | / | / | /
NC(=O)c1ccsc1NC(=O)c1coc2ccccc2c1=O | 52 | . | . | 71
Fc1ccc(-n2nnc(-c3nccs3)n2)cc1 | . | . | . | 76
O=C(Nc1ccn(Cc2ccccc2)n1)c1ccc(F)cc1 | . | . | . | 50
Cc1ccc(-c2nnc(-c3ccccc3Br)o2)cc1 | 58 | / | / | /
CCOc1ccc(OCCCC(=O)N2CCN(S(=O)(=O)c3ccccc3C#N)CC2)cc1 | . | / | / | /
C=CCNc1nc(NCc2ccc(NC(C)=O)cc2)c2sc(-c3ccccc3)cc2n1 | 64 | / | / | /
c1ccc(-c2cnc(-c3ccccc3)nn2)cc1 | 52 | / | / | /
CC(C)C(C)NC(=O)COc1ccc(S(=O)(=O)N2CCOCC2)cc1Cl (configuration not stated) | . | . | . | .
C[N+]1([O-])[C@@H]2Cc3cc4c(cc3[C@@H]1Cc1cc3c(cc12)OCO3)OCO4 (some centres not stated) | . | . | / | /
O=C(Nc1cccc(O)c1)c1cc(-c2ccccc2Cl)on1 | 70 | / | / | /
O=C(NOCc1ccccc1)c1ccc(Cl)cc1 | 51 | / | / | /
SMILES | C8 TRAIL sens | PPC-1+TRAIL kill | FLuc act counter | FLuc inhib CS
Cc1ccc(NC(=O)c2sc3nc(CCl)[nH]c(=O)c3c2C)c(C)c1 | 55 | . | . | .
O=C1N=C(N2CCOCC2)S/C1=C1\C(=O)N(Cc2ccccc2)c2ccccc21 | . | . | . | .
CCCCCCCCCCCCCCCC[n+]1ccc(/C=N/O)cc1 | . | 70 | . | .
CCc1ccc(CCC(=O)N2CCN(S(=O)(=O)c3ccc(Br)cc3)CC2)cc1 | . | / | / | /
CN1CCN(c2ccc(NC(=O)N3CCc4ccccc43)cc2)CC1 | 61 | / | / | /
C#CCN(C[C@@H]1[C@@H](OC(=O)NCc2ccccc2F)[C@@H](OC(=O)NCc2ccccc2F)Cn2c(=O)ccc(=O)n21)S(=O)(=O)c1ccc(C)cc1 | 81.4 | / | / | /
CSc1nnc(NC(=O)c2nc(S(=O)(=O)Cc3ccccc3)ncc2Cl)s1 | 82 | / | / | /
FC(F)(F)c1nnc(-c2ccccc2)nc1Sc1ccc(Cl)cc1 | 48 | . | . | .
CC(C)(C)C(=O)Nc1nnc(COc2ccc(Cl)cc2)s1 | . | . | / | /
CC(=O)n1cc(N(C(=O)CCl)c2ccc(Cl)cc2)c2ccccc21 | 93.9 | . | / | /
Cn1c(SCC(=O)Nc2ccccc2Oc2ccccc2)nnc1C1CC1 | . | / | / | /
O=C(NCc1ccccc1)N1CCC(Cc2ccccc2)CC1 | . | / | / | /
Nc1nc(CCl)nc(Nc2cccc3ccccc23)n1 | 95 | . | / | /
CCCCN(CC)S(=O)(=O)c1ccc(C(=O)N=c2sc3cc(NC(C)=O)ccc3n2C)cc1 | 61 | . | . | .
COc1ccc2nc(C)cc(Nc3ccc(N4CCOCC4)cc3)c2c1 | . | . | . | .
Nc1nc2ccccc2cc1C(=O)NCc1ccc(-c2ccccc2)cc1 | . | / | / | /
